Data taken from ChEMBL document CHEMBL1157579, “Discovery of potent sulfonamide P4-capped ketoamide second generation inhibitors of hepatitis C virus NS3 serine protease with favorable pharmacokinetic profiles in preclinical species” (Bioorg Med Chem, 2010).

Columns and labels:
Hepatitis C virus = assay: Antiviral activity against Hepatitis C virus genotype 1 by replicon assay; type: functional, organism-based, Hepacivirus hominis
[1] = AUC (0 to 6 hrs) in dog at 2 mg/kg, po; type: ADME, organism-based, Canis lupus familiaris; design: time < 6 hr, dose 2 mg/kg, route oral; conditions: plasma
[2] = Inhibition of HCV NS4A-tethered single chain NS3 serine protease assessed as Ac-DTEDVVP(Nva)- O-PAP substrate hydrolysis by spectrophotometric assay; design: species or system Hepacivirus hominis
Procedure, shortened: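 Ki* reported for a single P1 diastereomer, within twofold at 95% confidence limit.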

[3] = AUC (0 to 6 hrs) in rat at 10 mg/kg, po; type: ADME, organism-based; design: time < 6 hr, dose 10 mg/kg, route oral; conditions: plasma
[4] = Selectivity index, ratio of Ki for HNE to Ki for NS4A-tethered single chain NS3 serine protease
Procedure, shortened: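 Compounds tested against human neutrophil elastase as a counter-protease; selectivity expressed as HNE Ki divided by HCV NS3 protease Ki.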

[5] = AUC (0 to 6 hrs) in dog at 3 mg/kg, po; type: ADME, organism-based, Canis lupus familiaris; design: time < 6 hr, dose 3 mg/kg, route oral; conditions: plasma
[6] = AUC (0 to 6 hrs) in monkey at 10 mg/kg, po; type: ADME, organism-based, Macaca mulatta; design: time < 6 hr, dose 10 mg/kg, route oral; conditions: rhesus monkey, plasma

Compound | EC90 (Hepatitis C virus) | AUC(0-t) at 6 h [1] | Ki [2] | AUC(0-t) at 6 h [3] | Ratio Ki [4] | AUC(0-t) at 6 h [5] | AUC(0-t) at 6 h [6]
CCC[C@H](NC(=O)[C@@H]1[C@@H]2[C@H](CN1C(=O)[C@@H](NC(=O)NC1(CS(=O)(=O)N(C(C)C)C3CC3)CCCCC1)C(C)(C)C)C2(C)C)C(=O)C(=O)NC1CC1 | 100 nM | 0.5 µM·h | 6 nM | 1.7 µM·h |  |  | 
CCC[C@H](NC(=O)[C@@H]1[C@@H]2[C@H](CN1C(=O)[C@@H](NC(=O)NC1(CS(=O)(=O)N(C)C(C)C)CCCCC1)C(C)(C)C)C2(C)C)C(=O)C(=O)NC1CC1 | 70 nM | 0.2 µM·h | 7 nM | 0.9 µM·h | 97 |  | 
CC(C)(C)NC(=O)N[C@H](C(=O)N1C[C@H]2[C@@H]([C@H]1C(=O)NC(CC1CCC1)C(=O)C(N)=O)C2(C)C)C(C)(C)C (stereo partly drawn) [BOCEPREVIR] |  |  | 14 nM | 0.1 µM·h |  | 3.1 µM·h | 0.3 µM·h
CCC[C@H](NC(=O)[C@@H]1[C@@H]2[C@H](CN1C(=O)[C@@H](NC(=O)NC1(CS(=O)(=O)N(C)C)CCCCC1)C(C)(C)C)C2(C)C)C(=O)C(=O)NC1CC1 | 55 nM | 6.1 µM·h | 6 nM | 0.6 µM·h | 82 |  | 0.1 µM·h
CCC[C@H](NC(=O)[C@@H]1[C@@H]2[C@H](CN1C(=O)[C@@H](NC(=O)NC1([C@@H]3CCN(C)S3(=O)=O)CCCCC1)C(C)(C)C)C2(C)C)C(=O)C(=O)NC1CC1 | 20 nM |  | 4 nM | 0.1 µM·h | 340 |  | 
CCC[C@H](NC(=O)[C@@H]1[C@@H]2[C@H](CN1C(=O)[C@@H](NC(=O)NC1(CS(=O)(=O)N(CC)C3CC3)CCCCC1)C(C)(C)C)C2(C)C)C(=O)C(=O)NC1CC1 | 65 nM | 7.9 µM·h | 5 nM | 1 µM·h | 131 |  | 
CCCC[C@H](NC(=O)[C@@H]1[C@@H]2[C@H](CN1C(=O)[C@@H](NC(=O)NC1(CS(=O)(=O)N(C)C3CC3)CCCCC1)C(C)(C)C)C2(C)C)C(=O)C(=O)NC1CC1 | 105 nM |  | 11 nM |  | 959 |  | 
CCC[C@H](NC(=O)[C@@H]1[C@@H]2[C@H](CN1C(=O)[C@@H](NC(=O)NC1(C3CCN(C4CC4)S3(=O)=O)CCCCC1)C(C)(C)C)C2(C)C)C(=O)C(=O)NC1CC1 (single isomer, unassigned) | 20 nM |  | 4 nM | 0.1 µM·h | 340 |  | 
CCC[C@H](NC(=O)[C@@H]1[C@@H]2[C@H](CN1C(=O)[C@@H](NC(=O)NC1(CS(=O)(=O)NC)CCCCC1)C(C)(C)C)C2(C)C)C(=O)C(=O)NC1CC1 | 300 nM |  | 15 nM |  | 58 |  | 
CCC[C@H](NC(=O)[C@@H]1[C@@H]2[C@H](CN1C(=O)[C@@H](NC(=O)NC1(CS(=O)(=O)N(C)C3CC3)CCCCC1)C(C)(C)C)C2(C)C)C(=O)C(=O)NC1CC1 | 55 nM | 6.9 µM·h | 8 nM | 1.8 µM·h | 82 |  | 3.3 µM·h
CN(C1CC1)S(=O)(=O)CC1(NC(=O)N[C@H](C(=O)N2C[C@H]3[C@@H]([C@H]2C(=O)N[C@@H](CC2CC2)C(=O)C(=O)NC2CC2)C3(C)C)C(C)(C)C)CCCCC1 | 60 nM | 1.4 µM·h | 15 nM | 2.2 µM·h | 113 |  | 
CCC[C@H](NC(=O)[C@@H]1[C@@H]2[C@H](CN1C(=O)[C@@H](NC(=O)NC1([C@H](C)S(=O)(=O)N(C)C)CCCCC1)C(C)(C)C)C2(C)C)C(=O)C(=O)NC1CC1 |  |  | 22 nM |  |  |  | 
CCC[C@H](NC(=O)[C@@H]1[C@@H]2[C@H](CN1C(=O)[C@@H](NC(=O)NC1(CS(=O)(=O)N(C)C(C)(C)CF)CCCCC1)C(C)(C)C)C2(C)C)C(=O)C(=O)NC1CC1 | 45 nM | 0.2 µM·h | 2.8 nM | 0.1 µM·h |  |  | 
CC(C)(C)[C@H](NC(=O)NC1(C(=O)OCc2ccccc2)CCCCC1)C(=O)N1C[C@H]2[C@@H]([C@H]1C(=O)NC(CC1CC1)C(=O)C(N)=O)C2(C)C (stereo partly drawn) | 20 nM |  | 49 nM |  | 55 |  | 0.05 µM·h
C#CCCC(NC(=O)[C@@H]1[C@@H]2[C@H](CN1C(=O)[C@@H](NC(=O)N[C@H](C(=O)C1CC1)C1CCCCC1)C(C)(C)C)C2(C)C)C(=O)C(=O)NC1CC1 (stereo partly drawn) | 55 nM | 0.1 µM·h | 4 nM |  | 20 |  | 
CCC[C@H](NC(=O)[C@@H]1[C@@H]2[C@H](CN1C(=O)[C@@H](NC(=O)NC1(CS(=O)(=O)N(C)CC3CC3)CCCCC1)C(C)(C)C)C2(C)C)C(=O)C(=O)NC1CC1 | 135 nM |  | 9 nM |  |  |  | 
CCC[C@H](NC(=O)[C@@H]1[C@@H]2[C@H](CN1C(=O)[C@@H](NC(=O)NC1(CS(=O)(=O)N3CCC3)CCCCC1)C(C)(C)C)C2(C)C)C(=O)C(=O)NC1CC1 | 80 nM | 0.8 µM·h | 7 nM | 0.8 µM·h |  |  | 
CCC[C@H](NC(=O)C1[C@@H]2[C@H](CN1C(=O)[C@@H](NC(=O)NC1([C@@H](C)S(=O)(=O)N(C)C)CCCCC1)C(C)(C)C)C2(C)C)C(=O)C(=O)NC1CC1 (stereo partly drawn) | 85 nM | 0.1 µM·h | 2 nM | 0.6 µM·h |  |  | 
CCC[C@H](NC(=O)[C@@H]1[C@@H]2[C@H](CN1C(=O)[C@@H](NC(=O)NC1(CS(=O)(=O)N(C)C3CCC3)CCCCC1)C(C)(C)C)C2(C)C)C(=O)C(=O)NC1CC1 | 90 nM | 0.2 µM·h | 7 nM | 0.3 µM·h |  |  | 
CCC[C@H](NC(=O)[C@@H]1[C@@H]2[C@H](CN1C(=O)[C@@H](NC(=O)NC1(CS(=O)(=O)N(C)C(C)(C)C)CCCCC1)C(C)(C)C)C2(C)C)C(=O)C(=O)NC1CC1 | 55 nM | 0.2 µM·h | 8 nM | 0.6 µM·h | 36 |  | 
CN(C1CC1)S(=O)(=O)CC1(NC(=O)N[C@H](C(=O)N2CC3C([C@H]2C(=O)N[C@@H](CCC2CC2)C(=O)C(=O)NC2CC2)C3(C)C)C(C)(C)C)CCCCC1 (single isomer, unassigned) | 75 nM | 4 µM·h | 6 nM | 0.9 µM·h | 2480 |  | 5.4 µM·h
CCC[C@H](NC(=O)[C@@H]1[C@@H]2[C@H](CN1C(=O)[C@@H](NC(=O)NC1(CS(=O)(=O)N(C)CC)CCCCC1)C(C)(C)C)C2(C)C)C(=O)C(=O)NC1CC1 | 65 nM | 0.5 µM·h | 9 nM | 1.5 µM·h | 64 |  | 0.1 µM·h
CCC[C@H](NC(=O)[C@@H]1[C@@H]2[C@H](CN1C(=O)[C@@H](NC(=O)NC1(CS(=O)(=O)N3CCOCC3)CCCCC1)C(C)(C)C)C2(C)C)C(=O)C(=O)NC1CC1 | 45 nM | 0.3 µM·h | 8 nM | 0.3 µM·h | 135 |  | 
